Among the data in ChEMBL document CHEMBL2034923, “3-aminopiperidine-based peptide analogues as the first selective noncovalent inhibitors of the bacterial cysteine protease IdeS” (J Med Chem, 2012) are inhibition, Ki and Ratio Ki values, retold here.

The test system of experiment [1] is Streptococcus pyogenes. Kind of experiment: Inhibition of Streptococcus pyogenes His-tagged IdeS expressed in Escherichia coli BL21 using IgG1 as substrate at 30 mM incubated for 15 mins prior to substrate addition measured after 20 mins. In a few lines: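 IdeS with tag removed (TEV cleavage, Ni2+ and size-exclusion repurification), stored in PBS. Enzyme preincubated 15 min at room temp with analogue (30 mM stock in 50% DMSO/phosphate pH 7.4) before adding human IgG1. Final IdeS 0.8 μM, analogue at 4.8×10^3 molar excess. 20 min at 37 °C, stopped with iodoacetamide. Triplicates, PBS-for-IdeS controls. Read by SPR as fraction of active IdeS from an IdeS standard curve.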

Experiment [2] concerns Streptococcus pyogenes. Kind of experiment: Inhibition of Streptococcus pyogenes His-tagged IdeS expressed in Escherichia coli BL21 using IgG1 as substrate at 30 mM incubated for 15 mins prior to substrate addition measured after 20 mins by SDS-PAGE analysis. Summed up: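 Tag-free IdeS (TEV-cleaved, repurified) preincubated 15 min at room temp with peptide or analogue (30 mM stock in 50% DMSO/phosphate pH 7.4), then IgG1 substrate added. Final IdeS 0.8 μM with 4.8×10^3 molar excess of compound. 20 min at 37 °C, quenched with iodoacetamide, IgG cleavage products detected by SDS-PAGE. Triplicates plus enzyme-free controls.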

The target in another experiment is T1, Papain (Carica papaya) (UniProt P00784).
T1 sequence (whole entry): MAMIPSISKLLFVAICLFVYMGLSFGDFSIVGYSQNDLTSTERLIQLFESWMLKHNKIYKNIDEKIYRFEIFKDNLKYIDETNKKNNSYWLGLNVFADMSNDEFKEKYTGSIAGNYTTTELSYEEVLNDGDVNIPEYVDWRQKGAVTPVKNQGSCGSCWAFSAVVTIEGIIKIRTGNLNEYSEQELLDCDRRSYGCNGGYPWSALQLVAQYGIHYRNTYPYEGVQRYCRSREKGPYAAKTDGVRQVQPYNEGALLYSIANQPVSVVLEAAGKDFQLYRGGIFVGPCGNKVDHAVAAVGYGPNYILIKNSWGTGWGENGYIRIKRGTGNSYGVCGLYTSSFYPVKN
The experiment is described as follows: Inhibition of papaya papain using Nalpa-benzoyl-DL-arginine 4-nitroanilide hydrochloride as substrate at 30 mM incubated for 10 mins prior to substrate addition measured after 2 hrs by colorimetry. In a few lines: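 Papain in pH 6.2 phosphate buffer with 1.23 mM EDTA and 1.23 mM DTT, preincubated 10 min at room temp with compound (30 mM stock in 50% DMSO/phosphate pH 6.2). Final papain 0.9 μM, compound at 4.8×10^3 molar excess. Substrate added from 100 mM DMSO stock, 2 h at 37 °C, stopped with acetic acid, Abs405 read. Duplicates on two occasions. Activity relative to no-inhibitor control.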

Experiment [3] concerns the target T2, Streptopain (Streptococcus pyogenes) (UniProt P0C0J0).
T2 sequence (whole entry): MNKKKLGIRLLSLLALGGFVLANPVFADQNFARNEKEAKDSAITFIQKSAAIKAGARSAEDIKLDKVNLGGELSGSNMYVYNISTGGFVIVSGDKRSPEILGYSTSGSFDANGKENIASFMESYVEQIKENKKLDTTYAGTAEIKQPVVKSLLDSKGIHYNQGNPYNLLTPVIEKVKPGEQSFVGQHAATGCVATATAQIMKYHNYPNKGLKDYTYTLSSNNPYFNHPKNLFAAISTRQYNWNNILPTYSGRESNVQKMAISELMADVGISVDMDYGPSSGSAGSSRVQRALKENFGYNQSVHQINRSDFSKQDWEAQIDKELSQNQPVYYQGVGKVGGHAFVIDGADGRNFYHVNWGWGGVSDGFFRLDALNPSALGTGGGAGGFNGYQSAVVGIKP
Kind of experiment: Inhibition of Streptococcus pyogenes 5448 SpeB using n-bezoyl-proline-phenylalanine-arginine-p-nitroanilide hydrochloride as substrate at 30 mM incubated for 15 mins prior to substrate addition measured after 30 mins by colorimetry. In a few lines:
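SpeB purified from S. pyogenes 5448 culture supernatant (ammonium sulfate precipitation, ion exchange), activated with 2 mM DTT 30 min at 37 °C. Activated enzyme preincubated 15 min at room temperature with analogue (30 mM stock in 50% DMSO/phosphate pH 7.4; 4.8×10^3 molar excess over 0.28 μM final SpeB). Then 1 mM BPFA substrate in 0.1 M phosphate pH 6 added; OD405 change recorded. Activity expressed relative to uninhibited enzyme.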

Experiment [4] can be described thus: Inhibition of Streptococcus pyogenes His-tagged IdeS expressed in Escherichia coli BL21 using IgG1 as substrate by SDS-PAGE analysis. Summed up: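 Ki by competitive-inhibition fit of initial velocities. 2 μM IdeS with repurified polyclonal IgG at 150, 100, 50, 20 or 10 μM, inhibitor at 5, 2, 0.5 mM or 5, 2.5, 1 mM. Initial cleavage read by non-reducing SDS-PAGE densitometry of IgG, single-cleaved IgG, F(ab')2 and 1/2Fc bands, weighted by mass.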

Experiment [5] in a line: Selectivity ratio of Ki for Streptococcus pyogenes IdeS to Ki for papaya papain.

Active and inactive are the calls of the source. No cut-off for these calls is given here. Where a SMILES comes first, the peptide text is derived from it.

For the compound `CC(C)C[C@H](N)C(=O)NCC(=O)NCC(=O)N1CCC[C@H]1C(=O)O` (H-LGGP-OH), the inhibition entry in the experiment on Streptococcus pyogenes [1] is “Active”. Further, in the experiment with Streptococcus pyogenes [2], the inhibition result is “inactive”.
As to `NC(=O)[C@@H]1CCCN1C(=O)CN[C@H]1CCCNC1`, in the experiment with Streptococcus pyogenes [1], the inhibition entry was “Active”.
As for `NCC(=O)N1CCC[C@@H](N2CCC[C@H]2C(N)=O)C1`, the inhibition result in the experiment on Streptococcus pyogenes [1] was “Active”.
As to `NC(=O)CN[C@@H]1CCCNC1`, the inhibition result in the experiment on Streptococcus pyogenes [1] is “Active”. Besides, the inhibition result (on Papain (Carica papaya); in experiment [3]) was “inactive” in each case.
As to `CC(C)C[C@H](N)C(=O)N1CCC[C@@H](NCC(N)=O)C1`, the inhibition entry with Streptococcus pyogenes [1] was “Active”. The inhibition entry (at Papain (Carica papaya); in experiment [3]) was “inactive” in each case. The Ki in experiment [4] was 5.7 mM. For the same compound, the Ratio Ki in experiment [5] came out at 16.
Consider `NCC(=O)NCC(=O)O` (H-Gly-Gly-OH), for which the inhibition result in the experiment with Streptococcus pyogenes [1] was “Active”. The inhibition result in the experiment on Streptococcus pyogenes [2] was “inactive”.
As for `CC(C)C[C@H](NC(=O)[C@@H](N)CC(C)C)C(=O)N1CCC[C@@H](NCC(N)=O)C1`, in the experiment with Streptococcus pyogenes [1], the inhibition entry was “Active”. The inhibition result in experiment [3] is “inactive”.
As for `NCC(=O)N1CCC[C@H](N2CCC[C@H]2C(N)=O)C1`, in the experiment on Streptococcus pyogenes [1], the inhibition result was “Active”.
`CC(C)C[C@H](N)C(=O)NCC(=O)N1CCC[C@H](N2CCC[C@H]2C(N)=O)C1`: the inhibition result (in the experiment with Streptococcus pyogenes [1]; in experiment [3]) was “Active” throughout.
In the case of `NC(=O)CN[C@H]1CCCNC1`, the inhibition entry in the experiment with Streptococcus pyogenes [1] was “Active”. Further, the inhibition result (at Papain (Carica papaya); in experiment [3]) was “inactive” in each case. This compound also displayed a Ki in experiment [4] of 6.7 mM. Besides, the Ratio Ki in experiment [5] turned out to be 16.
On to H-ELLGG-OH, for which the inhibition result in the experiment on Streptococcus pyogenes [2] is “inactive”.
Take `CC(C)C[C@H](NC(=O)[C@@H](N)CC(C)C)C(=O)N1CCC[C@H](NCC(N)=O)C1`: the inhibition result in the experiment on Streptococcus pyogenes [1] was “Active”. The inhibition entry in experiment [3] is “inactive”.
`CC(C)C[C@H](N)C(=O)N1CCC[C@H](NCC(=O)N2CCC[C@H]2C(N)=O)C1`: the inhibition entry in the experiment on Streptococcus pyogenes [1] and at Papain (Carica papaya) was “Active” each time. Besides, in experiment [3], the inhibition entry is “inactive”.
On to H-LLGGPS-OH, for which the inhibition entry in the experiment on Streptococcus pyogenes [2] is “inactive”.
`CC(C)C[C@H](N)C(=O)N1CCC[C@@H](NCC(=O)N2CCC[C@H]2C(N)=O)C1`: the inhibition entry in the experiment with Streptococcus pyogenes [1] is “Active”. Moreover, in experiment [3], the inhibition entry is “inactive”.
On to `CC(C)C[C@H](N)C(=O)NCC(=O)N1CCC[C@@H](N2CCC[C@H]2C(N)=O)C1`, for which the inhibition entry (in the experiment with Streptococcus pyogenes [1]; at Papain (Carica papaya); in experiment [3]) was “Active” throughout.
In the case of `CCN(CC(N)=O)[C@H]1CCCN(C(=O)[C@H](CC(C)C)NC(=O)[C@@H](N)CC(C)C)C1`, the inhibition entry (in the experiment with Streptococcus pyogenes [1]; in experiment [3]) was “Active” in each case.
Regarding `CC(C)C[C@H](NC(=O)[C@@H](N)CC(C)C)C(=O)NCC(=O)NCC(=O)O` (H-LLGG-OH), the inhibition result (with Streptococcus pyogenes [1]; in experiment [3]) was “Active” each time. Also, in the experiment with Streptococcus pyogenes [2], the inhibition entry is “inactive”.
With `CCN(CC(N)=O)[C@@H]1CCCN(C(=O)[C@H](CC(C)C)NC(=O)[C@@H](N)CC(C)C)C1`, the inhibition entry (with Streptococcus pyogenes [1]; in experiment [3]) was “Active” each time.
As to `CC(C)[C@H](NC(=O)[C@H](CO)NC(=O)[C@@H]1CCCN1C(=O)CN)C(=O)O` (H-GPSV-OH), the inhibition entry with Streptococcus pyogenes [2] was “inactive”.
As to `CC(C)C[C@H](N)C(=O)N1CCC[C@H](NCC(N)=O)C1`, in the experiment with Streptococcus pyogenes [1], the inhibition result is “Active”. Moreover, the inhibition entry (on Papain (Carica papaya); in experiment [3]) was “inactive” in each case.
With `NC(=O)[C@@H]1CCCN1C(=O)CN[C@@H]1CCCNC1`, the inhibition result with Streptococcus pyogenes [1] and at Papain (Carica papaya) was “Active” throughout.
Consider H-PELLGGPS-OH, for which the inhibition result in the experiment on Streptococcus pyogenes [2] is “inactive”.
On the same count and under the same terms, then `NCC(=O)NCC(=O)N1CCC[C@H]1C(=O)N[C@@H](CO)C(=O)O` (H-GGPS-OH), with “inactive”.

As usually defined, the Ki is a measure of affinity in units of concentration, obtained from inhibition or displacement. Low readings indicate a stronger hold on the target, high ones a looser hold on the target.
